Assay results taken from ChEMBL document CHEMBL1157800, “Hasubanan alkaloids with delta-opioid binding affinity from the aerial parts of Stephania japonica” (J Nat Prod, 2010).

Tests used:
Assay type in all cases: cell membranes
[1] = target: Delta-type opioid receptor (Homo sapiens, UniProt P41143); assay: Displacement of [3H]deltorphin-2 from human delta opioid receptor expressed in HEK293 cell membrane
[2] = target: Mu-type opioid receptor (Homo sapiens) (UniProt P35372); assay: Displacement of [3H]naloxone from mu opioid receptor expressed in CHO cell membrane at 10 uM
Mu-type opioid receptor (Homo sapiens), sequence (P35372 whole entry): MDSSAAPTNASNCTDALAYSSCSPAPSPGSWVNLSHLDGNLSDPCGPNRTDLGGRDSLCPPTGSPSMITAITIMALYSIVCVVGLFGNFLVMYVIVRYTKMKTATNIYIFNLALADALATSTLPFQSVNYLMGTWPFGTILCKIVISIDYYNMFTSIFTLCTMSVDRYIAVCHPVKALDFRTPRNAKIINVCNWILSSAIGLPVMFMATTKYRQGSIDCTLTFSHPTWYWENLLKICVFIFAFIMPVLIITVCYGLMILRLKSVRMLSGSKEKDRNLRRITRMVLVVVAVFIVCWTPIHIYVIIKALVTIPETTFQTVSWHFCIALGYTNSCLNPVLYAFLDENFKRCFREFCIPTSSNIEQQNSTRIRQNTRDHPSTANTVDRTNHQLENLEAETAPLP
Summary of the method: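 Filtration binding with recombinant human µ receptor CHO cell membranes (0.017 mg/mL) and [3H]-naloxone (0.66 nM). Buffer: 50 mM Tris, 10 mM MgCl2, 1 mM EDTA, pH 7.4. Incubated 90 min, including 60 min shaking, at ca. 23 °C. Harvested onto PEI-presoaked GF/B mats, oven-dried at 50 °C, then liquid scintillation counted.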

[3] = target: Kappa-type opioid receptor (Homo sapiens) (UniProt P41145); assay: Displacement of [3H]naloxone from kappa opioid receptor expressed in HEK293 cell membrane at 10 uM
Kappa-type opioid receptor (Homo sapiens), sequence (P41145 whole entry): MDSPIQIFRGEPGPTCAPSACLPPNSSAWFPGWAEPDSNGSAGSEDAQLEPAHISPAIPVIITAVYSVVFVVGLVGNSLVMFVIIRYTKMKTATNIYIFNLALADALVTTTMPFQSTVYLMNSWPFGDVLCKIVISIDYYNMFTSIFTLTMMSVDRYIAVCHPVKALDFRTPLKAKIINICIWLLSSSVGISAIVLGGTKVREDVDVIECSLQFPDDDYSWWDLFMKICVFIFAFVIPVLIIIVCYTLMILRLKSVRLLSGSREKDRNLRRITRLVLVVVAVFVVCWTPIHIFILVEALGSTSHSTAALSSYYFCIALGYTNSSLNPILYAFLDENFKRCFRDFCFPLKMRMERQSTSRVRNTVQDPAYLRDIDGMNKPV

Delta-type opioid receptor, sequence (P41143 whole entry): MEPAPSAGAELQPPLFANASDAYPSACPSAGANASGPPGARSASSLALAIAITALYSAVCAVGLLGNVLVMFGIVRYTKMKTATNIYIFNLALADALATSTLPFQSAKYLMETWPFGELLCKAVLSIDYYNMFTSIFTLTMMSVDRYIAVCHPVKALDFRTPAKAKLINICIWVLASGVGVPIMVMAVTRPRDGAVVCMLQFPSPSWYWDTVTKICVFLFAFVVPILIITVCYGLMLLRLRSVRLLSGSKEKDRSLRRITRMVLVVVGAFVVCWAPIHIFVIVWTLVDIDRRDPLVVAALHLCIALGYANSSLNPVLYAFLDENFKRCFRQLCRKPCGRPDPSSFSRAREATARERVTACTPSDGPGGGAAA

Compound | IC50 [1] | inhibition [2] | inhibition [3]
COc1ccc(/C=C/C(=O)O[C@H]2C[C@]34CCN(C)[C@@]35C[C@H](O[C@]5(OC)[C@H]2OC)c2ccc(OC)c(O)c24)cc1O | 11.3 µM | 56% | 0%
COc1ccc2c(c1O)[C@@]13CCN(C)[C@@]14C[C@@H]2O[C@]4(OC)[C@@H](OC)[C@@H](O)C3 | 2.1 µM | 68% | 0%
COc1ccc2c(c1O)[C@@]13CCN(C)[C@@]14C[C@@H]2O[C@]4(O)[C@@H](OC)[C@@H](O)C3 [LONGANINE] | 0.7 µM | 68% | 0%
COc1ccc2c(c1O)[C@@]13CC(=O)N(C)[C@@]14C[C@@H]2O[C@]4(OC)[C@@H](OC)[C@@H](OC(=O)/C=C/c1ccccc1)C3 | 5.1 µM | 74% | 0%
COC1=C(OC)[C@]23CCc4ccc(OC)c(O)c4[C@]2(CCN3C)CC1=O [AKNADININE] | 46 µM | 68% | 0%
COc1ccc2c(c1O)[C@@]13CCN(C)[C@@]14C[C@@H]2O[C@]4(OC)[C@@H](O)[C@@H](OC(=O)/C=C/c1ccccc1)C3 | 2.5 µM | 54% | 0%
COC1=C2[C@@H]3Cc4ccc(OC)c(O)c4[C@]2(CCN3)C[C@H](O)[C@@H]1O [SINOCOCULINE] | 37 µM | 54% | 0%
COC1=CC[C@]23CCN(C)[C@@]24C[C@H](O[C@@]14O)c1ccc(OC)c(O)c13 [PROSTEPHABYSSINE] | 5.5 µM | 67% | 0%
COC1=C(OC)[C@]23CCc4ccc(OC)c(O)c4[C@@]2(CC1=O)CC(=O)N3C | 17 µM | 49% | 0%
